Assay results reported in ChEMBL document CHEMBL4270576, “Discovery of a benzenesulfonamide-based dual inhibitor of microsomal prostaglandin E2 synthase-1 and 5-lipoxygenase that favorably modulates lipid mediator biosynthesis in inflammation” (Eur J Med Chem, 2018).
Activity calls are given as the source filed them. The rule behind the calls is not given here.

Tests used:
Mus musculus = assay: Antiinflammatory activity in zymosan induced CD-1 mouse model of inflammation assessed as reduction in leukocyte recruitment in air pouch at 10 mg/kg, ip preincubated for 30 mins followed by zymosan challenge and measured after 4 hrs by trypan blue staining-based burker's chamber method; assay type: functional, organism-based
Outline: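 Air pouch formed by s.c. injection of 2.5 mL sterile air in CD-1 mice; on day 6, 10 mg/kg i.p. (2% DMSO/saline) given 30 min before 1 ml 1% w/v zymosan into the pouch. After 4 h, exudate collected with 1 ml saline and centrifuged; leukocytes counted in Burker chamber; LTB4 in supernatant by ELISA (ng/mL). n=6 mice per group.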

[1] = molecular target: T1, Polyunsaturated fatty acid 5-lipoxygenase (Homo sapiens) (UniProt P09917); assay: Inhibition of recombinant human 5-LO expressed in Escherichia coli BL21 (DE3) using 2.5 to 80 uM arachidonic acid as substrate […] followed by CaCl2 and substrate addition measured after 10 mins by RP-HPLC analysis
T1 sequence (whole entry): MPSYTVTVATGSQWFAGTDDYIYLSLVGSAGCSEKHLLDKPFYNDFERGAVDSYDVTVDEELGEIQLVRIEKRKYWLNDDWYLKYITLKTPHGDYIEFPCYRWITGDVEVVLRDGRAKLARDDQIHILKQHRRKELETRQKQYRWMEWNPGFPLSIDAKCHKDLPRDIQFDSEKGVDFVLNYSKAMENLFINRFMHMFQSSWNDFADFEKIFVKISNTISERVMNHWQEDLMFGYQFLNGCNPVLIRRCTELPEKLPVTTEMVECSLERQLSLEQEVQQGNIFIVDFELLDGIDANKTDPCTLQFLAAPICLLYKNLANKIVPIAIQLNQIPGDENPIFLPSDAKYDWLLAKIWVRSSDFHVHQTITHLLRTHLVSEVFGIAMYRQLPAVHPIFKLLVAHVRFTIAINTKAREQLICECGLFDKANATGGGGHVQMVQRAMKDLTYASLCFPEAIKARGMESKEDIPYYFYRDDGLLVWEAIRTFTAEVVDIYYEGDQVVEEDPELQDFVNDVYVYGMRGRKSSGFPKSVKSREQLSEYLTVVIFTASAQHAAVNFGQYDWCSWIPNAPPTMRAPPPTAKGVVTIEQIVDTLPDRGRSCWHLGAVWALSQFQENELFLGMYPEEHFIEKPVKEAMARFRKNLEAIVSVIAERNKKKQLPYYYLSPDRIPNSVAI

Cyclooxygenase = Cyclooxygenase (Homo sapiens, UniProt P35354+P23219); assay: Inhibition of COX1/2 (unknown origin) at 10 uM; assay type: protein assay
Prostaglandin E synthase = molecular target: T2, Prostaglandin E synthase (Homo sapiens, UniProt O14684); assay: Inhibition of mPGES-1 isolated from microsomes of interleukin-1 beta-stimulated human A549 cells using PGH2 as substrate preincubated for 15 mins followed by substrate addition measured after 1 min by RP-HPLC analysis
T2 sequence (O14684 whole entry): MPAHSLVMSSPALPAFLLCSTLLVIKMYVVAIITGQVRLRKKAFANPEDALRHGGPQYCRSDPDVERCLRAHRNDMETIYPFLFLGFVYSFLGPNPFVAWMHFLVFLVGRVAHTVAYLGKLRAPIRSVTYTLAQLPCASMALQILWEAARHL
Outline: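 Microsomes from A549 cells treated with IL-1β (1 ng/ml, 72 h), diluted in 0.1 M potassium phosphate pH 7.4 with 2.5 mM glutathione. Pre-incubated 15 min with compound or DMSO, then 20 µM PGH2 (final) for 1 min at 4 °C. IC50 from 4-5 concentrations.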

[2] = molecular target: T1, Polyunsaturated fatty acid 5-lipoxygenase (Homo sapiens); assay: Inhibition of 5-LO in human M1 macrophages derived from LPS/IFNgamma-polarized human monocyte derived macrophages assessed as effect on 5,6-diHETE level at 3 uM preincubated for 15 mins followed by Escherichia coli (O6:K2:H1) challenge for 90 mins by LC-MS/MS analysis; set-up: scale not given: the % may be the effect or the level left
Outline: (§1)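 Monocytes differentiated 6 days with GM-CSF (20 ng/ml) in RPMI/10% FCS, then polarized 48 h with LPS 100 ng/ml plus IFN-γ 20 ng/ml (M1). Cells (2 × 10^6) in PBS with 1 mM CaCl2 pre-incubated 15 min at 37 °C with 3 µM compound or 0.1% DMSO, then E. coli O6:K2:H1 (1:50) for 90 min. Methanol with deuterated standards added; SPE; UPLC-MS/MS; expressed as % of vehicle.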

[3] = molecular target: T1, Polyunsaturated fatty acid 5-lipoxygenase (Homo sapiens); assay: Inhibition of 5-LO in human M1 macrophages derived from LPS/IFNgamma-polarized human monocyte derived macrophages assessed as effect on t-LTB4 level at 3 uM preincubated for 15 mins followed by Escherichia coli (O6:K2:H1) challenge for 90 mins by LC-MS/MS analysis; set-up: scale not given: the % may be the effect or the level left; outline: as §1
[4] = molecular target: T3, Polyunsaturated fatty acid 5-lipoxygenase (Homo sapiens, UniProt P09917); assay: Inhibition of recombinant human 5-LO expressed in Escherichia coli BL21 (DE3) using arachidonic acid as substrate preincubated for 10 mins followed by CaCl2 and substrate addition measured after 10 mins by RP-HPLC analysis
T3 sequence (P09917 whole entry): T1 sequence (whole entry)
Outline: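 Human recombinant 5-LO from E. coli BL21(DE3), ATP-agarose semi-purified (0.5 µg/ml), pre-incubated with compound or 0.1% DMSO at 4 °C. It was pre-warmed 30 s at 37 °C, then started with 2 mM CaCl2 plus 20 µM AA. Stopped after 10 min with ice-cold methanol; products by RP-HPLC. Residual activity at 10 µM; IC50 from 4-5 concentrations; n=3-4.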

- inhibition [1]: Active
- inhibition (INH) (Cyclooxygenase): Not Active
- IC50 (Prostaglandin E synthase): 700 nM
- Activity [2]: 13%
- Activity [3]: 17%
- IC50 [4]: 2300 nM
SMILES: O=C(O)c1ccc(N(Cc2cccc(OCc3ccccc3)c2)S(=O)(=O)c2ccc(-c3ccccc3)cc2)cc1
- Activity (Mus musculus): Active
